What is called ΔTm is the shift of the melting midpoint relative to a reference.

Experiment [1] can be described thus: Photo-activated binding affinity to A-F-C/T-G-G duplex DNA (unknown origin) at 100 uM measured for 24 hrs by HPLC analysis. Put shortly:
(§1)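 Duplex at 10 µM (F = tetrahydrofuran AP analogue) with 100 µM ligand in 10 mM HEPES-NaOH pH 7.0, 5 mM DTT and 100 mM NaCl. Irradiated with UVA (4 W, 365 nm) at rt. Analysed by reversed-phase C18 HPLC at 50 °C with 254 nm detection, TEAA pH 7.0/MeCN gradient. Product peak identified by MALDI-TOF MS.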

Experiment [2] in a line: Binding affinity to A-C-C/T-G-G duplex DNA (unknown origin) assessed as change in melting temperature at 10 uM by UV-Vis spectrophotometric analysis (reference value: 54.8 +/- 0.0 degC).
Experiment [3] can be described thus: Binding affinity to C-F-A/G-C-T duplex DNA (unknown origin) assessed as change in melting temperature at 10 uM by UV-Vis spectrophotometric analysis (reference value: 32.0 +/- 0.4 degC).
Experiment [4] in a line: Binding affinity to A-F-C/T-T-G duplex DNA (unknown origin) assessed as change in melting temperature at 10 uM by UV-Vis spectrophotometric analysis (reference value: 33.0 +/- 0.4 degC).
A short description of experiment [5]: Induction of DNA cleavage in 5'-FAM-DNA1(U)/DNA2(A) duplex DNA (unknown origin) assessed as formation DNA8 at 10 uM measured for 5 hrs by fluorescence based PAGE analysis. The essentials:
(§2)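 DNA1(U)/DNA2(X) was annealed 5 min at 70 °C and treated with uracil-DNA glycosylase (0.2 unit/µl, pH 7.4, 37 °C, 15 min) to form the AP site. The 100 nM duplex was re-annealed in 10 mM HEPES-NaOH pH 7.0 with 100 mM NaCl, then incubated with 10 µM ligand at 37 °C for 5–300 min. Reactions were quenched with urea/EDTA loading buffer on ice. Products were run on 12% denaturing PAGE (8 M urea), imaged by 5'-FAM fluorescence, and band ratios (%) quantified.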

The nature of experiment [6]: Induction of DNA cleavage in 5'-FAM-DNA1(U)/DNA2(A) duplex DNA (unknown origin) assessed as formation of beta elimination production DNA4 at 10 uM measured for 5 hrs by fluorescence based PAGE analysis. The essentials: as §2
Experiment [7] can be described thus: Binding affinity to A-F-A/T-C-T duplex DNA (unknown origin) assessed as change in melting temperature at 10 uM by UV-Vis spectrophotometric analysis (reference value: 29.9 +/- 0.3 degC).
The nature of experiment [8]: Photo-activated binding affinity to A-F-C/T-T-G duplex DNA (unknown origin) at 100 uM measured for 24 hrs by HPLC analysis. The essentials:
as §1

Experiment [9] can be described thus: Induction of DNA cleavage in 5'-FAM-DNA1(U)/DNA2(A) duplex DNA (unknown origin) assessed as change in formation of DNA4 at 10 uM by fluorescence based PAGE analysis. Put shortly: as §2
Experiment [10] can be described thus: Binding affinity to A-T-C/T-A-G duplex DNA (unknown origin) assessed as change in melting temperature at 10 uM by UV-Vis spectrophotometric analysis (reference value: 52.0 +/- 0.1 degC).
Experiment [11] in a line: Induction of DNA cleavage in 5'-FAM-DNA1(U)/DNA2(C) duplex DNA (unknown origin) assessed as formation of delta elimination production DNA7 at 10 uM by fluorescence based PAGE analysis. The essentials:
as §2

The nature of experiment [12]: Induction of DNA cleavage in 5'-FAM-DNA1(U)/DNA2(C) duplex DNA (unknown origin) assessed as formation DNA8 at 10 uM measured for 5 hrs by fluorescence based PAGE analysis. The essentials: as §2
The nature of experiment [13]: Binding affinity to C-G-A/G-C-T duplex DNA (unknown origin) assessed as change in melting temperature at 10 uM by UV-Vis spectrophotometric analysis (reference value: 55.2 +/- 0.1 degC).
Experiment [14] in a line: Photo-activated binding affinity to A-F-C/T-A-G duplex DNA (unknown origin) at 100 uM measured for 24 hrs by HPLC analysis. Put shortly:
as §1

A short description of experiment [15]: Binding affinity to A-F-C/T-C-G duplex DNA (unknown origin) assessed as change in melting temperature at 10 uM by UV-Vis spectrophotometric analysis (reference value: 30.7 +/- 0.3 degC).
A short description of experiment [16]: Photo-activated binding affinity to A-F-A/T-C-T duplex DNA (unknown origin) at 100 uM measured for 24 hrs by HPLC analysis. Put shortly: as §1
A short description of experiment [17]: Induction of DNA cleavage in 5'-FAM-DNA1(U)/DNA2(A) duplex DNA (unknown origin) assessed as formation of delta elimination production DNA7 at 10 uM measured for 5 hrs by fluorescence based PAGE analysis. The essentials: as §2
Experiment [18] in a line: Induction of DNA cleavage in 5'-FAM-DNA1(U)/DNA2(C) duplex DNA (unknown origin) assessed as formation of beta elimination production DNA4 at 10 uM measured for 5 hrs by fluorescence based PAGE analysis. The essentials: as §2
The nature of experiment [19]: Photo-activated binding affinity to A-F-C/T-C-G duplex DNA (unknown origin) assessed as induction of photo reaction at 100 uM measured for 3 hrs by HPLC analysis. Put shortly:
as §1

Experiment [20] in a line: Binding affinity to A-G-C/T-C-G duplex DNA (unknown origin) assessed as change in melting temperature at 10 uM by UV-Vis spectrophotometric analysis (reference value: 48.5 +/- 0.1 degC).
The nature of experiment [21]: Induction of DNA cleavage in 5'-FAM-DNA1(U)/DNA2(C) duplex DNA (unknown origin) assessed as increase in slower moving bands at 10 uM measured after 1 hr by fluorescence based PAGE analysis.
Experiment [22] can be described thus: Photo-activated binding affinity to A-F-C/T-C-G duplex DNA (unknown origin) at 100 uM measured for 24 hrs by HPLC analysis. The essentials:
as §1

A short description of experiment [23]: Induction of DNA cleavage in 5'-FAM-DNA1(U)/DNA2(C) duplex DNA (unknown origin) assessed as formation of beta elimination production DNA4 at 10 uM measured for 30 min by fluorescence based PAGE analysis. Put shortly: as §2
A short description of experiment [24]: Binding affinity to A-G-A/T-C-T duplex DNA (unknown origin) assessed as change in melting temperature at 10 uM by UV-Vis spectrophotometric analysis (reference value: 50.3 +/- 0.1 degC).
Experiment [25] can be described thus: Binding affinity to A-A-C/T-T-G duplex DNA (unknown origin) assessed as change in melting temperature at 10 uM by UV-Vis spectrophotometric analysis (reference value: 52.1 +/- 0.1 degC).
Experiment [26] can be described thus: Induction of DNA cleavage in 5'-FAM-DNA1(U)/DNA2(C) duplex DNA (unknown origin) assessed as formation of delta elimination production DNA7 at 10 uM measured for 5 hrs by fluorescence based PAGE analysis. Put shortly: as §2
Experiment [27] is described as follows: Photo-activated binding affinity to C-F-A/G-C-T duplex DNA (unknown origin) at 100 uM measured for 24 hrs by HPLC analysis. Put shortly: as §1
Experiment [28] can be described thus: Binding affinity to A-F-C/T-G-G duplex DNA (unknown origin) assessed as change in melting temperature at 10 uM by UV-Vis spectrophotometric analysis (reference value: 34.4 +/- 0.2 degC).
Experiment [29] is described as follows: Binding affinity to A-F-C/T-A-G duplex DNA (unknown origin) assessed as change in melting temperature at 10 uM by UV-Vis spectrophotometric analysis (reference value: 33.6 +/- 0.2 degC).
Experiment [30] can be described thus: Induction of DNA cleavage in 5'-FAM-DNA1(U)/DNA2(A) duplex DNA (unknown origin) assessed as formation of DNA8 at 10 uM by fluorescence based PAGE analysis. Put shortly:
as §2

The nature of experiment [31]: Induction of DNA cleavage in 5'-FAM-DNA1(U)/DNA2(C) duplex DNA (unknown origin) assessed as formation of DNA8 at 10 uM by fluorescence based PAGE analysis. The essentials:
as §2

The structures appear in SMILES notation. The source made the active and inactive calls. No cut-off for these calls is given here.

On to `NCCCNCCCNCCCn1cnc2c(=S)[nH]c(N)nc21`, for which the outcome in [1], in experiment [8], in experiment [14], in experiment [16] and in experiment [27] was inactive. Also, the shift in melting temperature (ΔTm) in experiment [2] was 0.5 °C; in experiment [3], 3.5 °C; in experiment [4], 1.2 °C; in [7] it was 1.8 °C; in experiment [10] it was 0.5 °C; in experiment [13] it was 0.4 °C. Further, the thermal shift (ΔTm) in [15] was determined as 5.4 °C; in [20], 0.7 °C; in [24], 0.7 °C; in experiment [25] it was 0.2 °C; in experiment [28], 1.6 °C; in experiment [29], 2.3 °C. Moreover, the result in [5], in experiment [6], in [9], in experiment [11], in [12] and in experiment [17] was Active. The result in experiment [18], in experiment [19], in experiment [21], in experiment [22], in experiment [23] and in experiment [26] was Active. Also, the outcome in experiment [30] was Active.
For the molecule `NCCCNCCCNCCCCCn1cnc2c(=S)[nH]c(N)nc21`, the thermal shift (ΔTm) in [2] was 1 °C; in experiment [3], 4.1 °C; in experiment [4], 3.1 °C; in [7], 3.3 °C; in experiment [10], 0.6 °C; in experiment [13], 0.9 °C. The shift in melting temperature (ΔTm) is 4.2 °C in experiment [15]; 0.6 °C in experiment [20]; 0.6 °C in experiment [24]; 0.7 °C in experiment [25]; 3.8 °C in [28]; 2.8 °C in experiment [29]. The result in experiment [5], in experiment [6], in experiment [31], in experiment [9], in experiment [12] and in experiment [17] was Active. Also, the result in experiment [18], in [22], in [26] and in [30] was Active.
Consider `NCCCNCCCNCCCn1cnc2c(=O)[nH]c(N)nc21`, for which the outcome in experiment [21] was inactive.

The record behind these values is ChEMBL document CHEMBL4406905, “The adduct formation between the thioguanine-polyamine ligands and DNA with the AP site under UVA irradiated and non-irradiated conditions” (Bioorg Med Chem, 2019).
